Assay [1] is filed under the species Cavia porcellus. The assay can be described thus: Potency (isolated guinea pig ileum) relative to adiphenine was determined. It counts as functional.
The species named for assay [2] is Cavia porcellus. The assay can be described thus: Antispasmodic activity against isolated guinea pig ileum with metacholine as a spasmogen according to the method of Magnus. It counts as functional. As to conditions: read-out: ID50 (the source's name). Summed up: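 Guinea pig ileum segment in a 25-mL organ bath of Tyrode solution at 37 °C, gassed with 5% CO2–95% O2, equilibrated about 30 min. Repeated standard methacholine chloride challenges (4 × 10^-6 M) confirm a consistent response. Percent inhibition of contraction is measured and ID50 is taken by linear regression.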

Assay [3] deals with Muscarinic acetylcholine receptor. In words: Affinity for the Muscarinic acetylcholine receptor. Format: protein assay, Rattus norvegicus.
The species entered for assay [4] is Rattus norvegicus. The assay can be described thus: Potency (isolated rat ileum) relative to adiphenine was determined. Format: functional.
In assay [5] the target is Muscarinic acetylcholine receptor. In words: pA2 value represents the affinity for the Muscarinic acetylcholine receptor and was calculated according to the Ariens and Van Rossum. It counts as protein assay. An outline of the steps:
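Terminal ileum from male Sprague-Dawley rats (250–300 g) killed by cervical dislocation, in a 10-mL bath of Tyrode solution at 35 °C gassed with 95% O2/5% CO2, equilibrated ≥30 min. Cumulative ACh 0.05–1.0 μg/mL at 3-min intervals gives the control curve. After washout and 30 min, compound is added; 10 min later ACh 1–300 μg/mL is given cumulatively. Contraction is read in mm. pA2 = pAx + log(x − 1), with x the ACh EC50 ratio, by linear regression over two or more experiments at four or more dose levels.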

With `CCCCC(C(=O)OCCN(CC)CC)(c1ccccc1)c1ccccc1.Cl`, the Relative potency in assay [1] came out at 0.28. For the same compound, the IC50 in assay [2] (Cavia porcellus, Ileum) was 2600 nM.

For the compound `CCN(CC)CCO[C@@H]1CCCC[C@@H]1c1ccccc1.Cl` (relative stereo), the pA2 in assay [3] stood at 7.13. The same compound registered a Relative potency in assay [4] of 0.47.

`CCN(CC)CCOC(=O)C(CO)c1ccccc1.Cl` (single isomer, unassigned; (-)): the Relative potency stood at 23.87 in assay [1] and 0.91 in assay [4]. In assay [3], the pA2 worked out at 7.4. Besides, the IC50 in assay [2] was found to be 31 nM.

With `CCCC(C(=O)OCCN(CC)CC)(c1ccccc1)c1ccccc1.Cl` [PROADIFEN HYDROCHLORIDE], the Relative potency in assay [1] was 0.62. Besides, the IC50 in assay [2] (Cavia porcellus, Ileum) amounted to 1200 nM.

The compound `CCN(CC)CCO[C@H]1CCCC[C@@H]1c1ccccc1.Cl` (relative stereo) registered a pA2 in assay [3] of 6.38. In assay [4], this compound registered a Relative potency of 0.09.

For `CCN(CC)CCOC(=O)C(CO)c1ccccc1.Cl` (racemic), the Relative potency in assay [1] worked out at 10.57; in assay [4] it was 0.48. For the same compound, the IC50 in assay [2] was found to be 70 nM. Further, the pA2 in assay [5] is given as 7.13.

Turning to `CCN(CC)CCOC(=O)C(CCCCO)c1ccccc1.Cl` (racemic), the Relative potency in assay [1] is on record as 0.67. In addition, in assay [2], the IC50 came to 1100 nM.

On to `CCN(CC)CCOC(=O)C(CC)(c1ccccc1)c1ccccc1.Cl`, for which the Relative potency in assay [1] turned out to be 2.24; in assay [4] it was 0.15. The same compound showed a pA2 in assay [3] of 6.63. Further, in assay [2] (Cavia porcellus, Ileum), the IC50 was found to be 330 nM.

As to `CCN(CC)CCOC(=O)C(CO)c1ccccc1.Cl` (single isomer, unassigned; (+)), the Relative potency in assay [1] was determined as 3.52. The IC50 in assay [2] worked out at 210 nM.

With `CCN(CC)CCOC(=O)C(C)(c1ccccc1)c1ccccc1.Cl`, the Relative potency was found to be 14 in assay [1] and 9 in assay [4]. In assay [3], this compound gave a pA2 of 8.4. Moreover, the IC50 in assay [2] (Cavia porcellus, Ileum) amounted to 53 nM.

Regarding `CCN(CC)CCOC(=O)C(COS(=O)(=O)c1ccc(C)cc1)c1ccccc1.Cl` (single isomer, unassigned; (-)), in assay [3], the pA2 worked out at 6.42. Besides, in assay [4], the Relative potency amounted to 0.09.

The compound `CCN(CC)CCOC(=O)C(CC(C)C)(c1ccccc1)c1ccccc1.Cl` came in with a Relative potency in assay [1] of 0.62. Moreover, in assay [2] (Cavia porcellus, Ileum), the IC50 is 1200 nM.

For the compound `C=C(C(=O)OCCN(CC)CC)c1ccccc1.Cl`, the pA2 in assay [3] is 5.86. Moreover, the Relative potency in assay [4] came to 0.03.

In turn, `CCN(CC)CCOC(=O)C(COS(=O)(=O)c1ccc(C)cc1)c1ccccc1.Cl` (single isomer, unassigned; (+)) returned a pA2 in assay [3] of 6.67. In assay [4], this compound returned a Relative potency of 0.17.

With `CCN(CC)CCOC(=O)C(CCCCO)c1ccccc1.Cl` (single isomer, unassigned; (+)), the Relative potency in assay [1] worked out at 0.74. Moreover, in assay [2] (Cavia porcellus, Ileum), the IC50 is 1000 nM.

As for `CCN(CC)CCOC(=O)C(c1ccccc1)(c1ccccc1)C(C)C.Cl`, the Relative potency in assay [1] is 0.57. Also, the IC50 in assay [2] (Cavia porcellus, Ileum) came out at 1300 nM.

As to `CCN(CC)CCOC(=O)C(c1ccccc1)c1ccccc1.Cl` [ADIPHENINE HYDROCHLORIDE], the Relative potency in assay [1] and in assay [4] was 1 each time. The same compound showed a pA2 in assay [3] of 7.45. Besides, the IC50 in assay [2] (Cavia porcellus, Ileum) came out at 740 nM.
